Assay type in all cases: functional, cell-based
Experiment [1] relates to K562. The experiment in a line: Cytotoxicity against human K562 cells. Summed up:
(§1)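 K562 and CEM cells; IC50 values calculated from both trypan blue counting and MTT assays.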

In experiment [2] the test system is CCRF-CEM. The experiment in a line: Cytotoxicity against human CEM cells. Summed up:
as §1

The subject of experiment [3] is CCRF-CEM. The experiment in a line: Cytotoxicity against human CEM cells at 100 uM within 48 hrs by trypan blue exclusion assay. Summed up:
(§2)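 Leukemic cells treated with derivatives dissolved in DMSO at […]; DMSO-only cells at the amount used for the top concentration served as vehicle control. Viable cells counted by trypan blue at 24 h intervals until stationary phase.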

The test system of experiment [4] is CCRF-CEM. The experiment in a line: Cytotoxicity against human CEM cells at 250 uM within 48 hrs by trypan blue exclusion assay. Summed up:
as §2

The test system of experiment [5] is K562. The experiment in a line: Cytotoxicity against human K562 cells at 100 uM within 48 hrs by trypan blue exclusion assay. Summed up:
as §2

In experiment [6] the test system is K562. The experiment in a line: Cytotoxicity against human K562 cells at 250 uM within 48 hrs by trypan blue exclusion assay. Summed up: as §2
The test system of experiment [7] is K562. The experiment in a line: Induction of apoptosis in human K562 cells assessed as DNA strand breakage at 100 uM after 72 hrs using ethidium bromide staining by agarose gel electrophoresis.
The test system of experiment [8] is K562. The experiment in a line: Induction of apoptosis in human K562 cells assessed as PARP cleavage at 30 uM after 12 hrs by SDS-PAGE. Summed up:
(§3)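 K562 cells treated with […] compound for 12 and 24 h; DMSO-treated cells grown 24 h as vehicle control. Lysates separated by SDS-PAGE, transferred to PVDF, probed with specific primary and secondary antibodies for BAD, BCL2 and PARP.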

Experiment [9] deals with K562. The experiment in a line: Induction of apoptosis in human K562 cells assessed as upregulation of BAD protein at 30 uM by SDS-PAGE. The settings on record: TDE = time-dependent effect. In a few lines: as §3
Experiment [10] relates to K562. The experiment in a line: Induction of cell cycle arrest at S phase in human K562 cells assessed as down-regulation of CDK2 at 10 uM after 24 hrs by Western blot analysis.
Experiment [11] has as its system K562. The experiment in a line: Induction of p21 activation in human K562 cells at 5 to 10 uM after 24 hrs by Western blot analysis.
Experiment [12] relates to K562. The experiment in a line: Cell cycle arrest in human K562 cells assessed as accumulation at S phase at 1 to 10 uM after 8 to 48 hrs by FACS analysis. In a few lines:
(§4)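 K562 cells treated with […] compound, analysed by FACS for cell cycle distribution; DMSO-treated cells as vehicle control.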

For experiment [13], the system named is K562. The experiment in a line: Induction of cell cycle arrest at M phase in human K562 cells assessed as reduction in phosphorylated histone H3 level at 10 uM after 24 hrs by Western blot analysis.
For experiment [14], the system named is K562. The experiment in a line: Induction of cell cycle arrest in human K562 cells assessed as reduction in PCNA level at 5 to 10 uM after 24 hrs by Western blot analysis.
Experiment [15] has as its system K562. The experiment in a line: Induction of apoptosis in human K562 cells assessed as down-regulation of BCL2 protein at 30 uM after 12 hrs by SDS-PAGE. Summed up: as §3
In experiment [16] the test system is K562. The experiment in a line: Induction of cell cycle arrest at G2/M phase in human K562 cells assessed as down-regulation of cyclin B1 at 5 to 10 uM after 24 hrs by Western blot analysis.
The test system of experiment [17] is K562. The experiment in a line: Induction of cell cycle arrest at M phase in human K562 cells assessed as reduction in phosphorylated histone H3 level at 5 uM after 24 hrs by Western blot analysis.
The subject of experiment [18] is K562. The experiment in a line: Induction of apoptosis in human K562 cells assessed as DNA strand breakage at 10 uM after 72 hrs using ethidium bromide staining by agarose gel electrophoresis.
For experiment [19], the system named is K562. The experiment in a line: Cell cycle arrest in human K562 cells assessed as accumulation at G2/M phase at 1 to 10 uM after 8 to 48 hrs by FACS analysis. In a few lines:
as §4

The values that follow come from ChEMBL document CHEMBL1153485, “Synthesis and biological evaluation of novel 1-(4-methoxyphenethyl)-1H-benzimidazole-5-carboxylic acid derivatives and their precursors as antileukemic agents” (Bioorg Med Chem Lett, 2009).

The source made the active and inactive calls. The rule behind the calls is not given here.

As for `COc1ccc(CCn2c(-c3c(F)cccc3F)nc3cc(C(=O)O)ccc32)cc1`, the IC50 with K562 [1] was 80 µM; in the experiment with CCRF-CEM [2], 85 µM.
Consider `COC(=O)c1ccc2c(c1)nc(-c1ccc(C(C)(C)C)cc1)n2CCc1ccc(OC)cc1`, for which the outcome in the experiment on CCRF-CEM [3], in the experiment with CCRF-CEM [4], in the experiment on K562 [5] and in the experiment with K562 [6] was Active. Also, the figures for the IC50 with K562 [1] and in the experiment on CCRF-CEM [2] were 70 µM and 68 µM, respectively.
As for `COc1ccc(CCn2c(-c3ccc(F)c(N)c3)nc3cc(C(=O)O)ccc32)cc1`, the figures for the IC50 with K562 [1] and in the experiment with CCRF-CEM [2] were 180 µM and 182 µM, respectively.
The matching figures for `COC(=O)c1ccc2c(c1)nc(-c1cccc(Br)c1)n2CCc1ccc(OC)cc1`: above 250 µM and above 250 µM.
The corresponding values for `COC(=O)c1ccc2c(c1)nc(-c1ccc(N)cc1)n2CCc1ccc(OC)cc1` are 180 µM and 175 µM.
`COC(=O)c1ccc2c(c1)nc(-c1ccc(Cl)cc1Cl)n2CCc1ccc(OC)cc1`: the IC50 in the experiment with K562 [1] and with CCRF-CEM [2] was above 250 µM in each case.
In the case of `COc1ccc(CCn2c(-c3ccc(N)cc3)nc3cc(C(=O)O)ccc32)cc1`, the IC50 in the experiment on K562 [1] and in the experiment on CCRF-CEM [2] was above 250 µM in each case.
With `COc1ccc(CCn2c(-c3ccc(F)c([N+](=O)[O-])c3)nc3cc(C(=O)O)ccc32)cc1`, the IC50 in the experiment with K562 [1] came to 135 µM; with CCRF-CEM [2] it was 132 µM.
On to `COC(=O)c1ccc2c(c1)nc(-c1ccccc1)n2CCc1ccc(OC)cc1`, for which the result in the experiment on CCRF-CEM [3], in the experiment with CCRF-CEM [4], with K562 [5] and in the experiment on K562 [6] was Active. Moreover, the IC50 worked out at 64 µM in the experiment on K562 [1] and 65 µM with CCRF-CEM [2].
Turning to `COC(=O)c1ccc2c(c1)nc(-c1c(F)cccc1F)n2CCc1ccc(OC)cc1`, the result with CCRF-CEM [3], in the experiment with CCRF-CEM [4], in the experiment with K562 [5] and with K562 [6] was Active. Moreover, the results for the IC50 with K562 [1] and in the experiment with CCRF-CEM [2] were 84 µM and 85 µM, respectively.
`COc1ccc(CCn2c(-c3ccccc3)nc3cc(C(=O)O)ccc32)cc1`: the IC50 in the experiment on K562 [1] and in the experiment on CCRF-CEM [2] was above 250 µM in each case.
Turning to `COc1ccc(CCn2c(-c3ccc(Cl)cc3Cl)nc3cc(C(=O)O)ccc32)cc1`, the result in the experiment on CCRF-CEM [3], in the experiment on CCRF-CEM [4], in the experiment on K562 [5] and in the experiment on K562 [6] was Active. Also, the IC50 is 110 µM in the experiment with K562 [1] and 102 µM in the experiment on CCRF-CEM [2].
Take `COC(=O)c1ccc2c(c1)nc(-c1cccc(OC)c1)n2CCc1ccc(OC)cc1`: the outcome with CCRF-CEM [3], in the experiment with CCRF-CEM [4], in the experiment on K562 [5] and with K562 [6] was Active. The IC50 with K562 [1] amounted to 136 µM; in the experiment with CCRF-CEM [2], 138 µM.
In the case of `COc1ccc(CCn2c(-c3cccc(Br)c3)nc3cc(C(=O)O)ccc32)cc1`, the outcome in the experiment on CCRF-CEM [3], with CCRF-CEM [4], in the experiment with K562 [5] and with K562 [6] was Active. In addition, the half-maximal inhibitory concentration (IC50) was determined as 124 µM in the experiment on K562 [1] and 120 µM in the experiment with CCRF-CEM [2].
Consider `COC(=O)c1ccc2c(c1)nc(-c1ccc([N+](=O)[O-])cc1)n2CCc1ccc(OC)cc1`, for which the IC50 in the experiment with K562 [1] came to 120 µM; in the experiment on CCRF-CEM [2] it was 122 µM.
The corresponding values for `COc1ccc(CCn2c(-c3cccc(OC)c3)nc3cc(C(=O)O)ccc32)cc1` are 200 µM and 195 µM.
Take `COc1ccc(CCn2c(-c3ccc(C(C)(C)C)cc3)nc3cc(C(=O)O)ccc32)cc1`: the IC50 in the experiment with K562 [1] worked out at 40 µM; in the experiment on CCRF-CEM [2], 42 µM. In the experiment on K562 [7], the result was Active.
Take `COc1ccc(CCn2c(-c3ccc([N+](=O)[O-])cc3)nc3cc(C(=O)O)ccc32)cc1`: the half-maximal inhibitory concentration (IC50) in the experiment with K562 [1] came to 250 µM; with CCRF-CEM [2] it was 245 µM.
On to `COc1ccc(CCn2c(-c3ccccc3F)nc3cc(C(=O)O)ccc32)cc1`, for which the IC50 with K562 [1] stood at 240 µM; in the experiment on CCRF-CEM [2], 244 µM.
Regarding `COC(=O)c1ccc2c(c1)nc(-c1ccc(F)c([N+](=O)[O-])c1)n2CCc1ccc(OC)cc1`, the result with K562 [8], with K562 [10], in the experiment with K562 [11], with K562 [12], with CCRF-CEM [3] and with K562 [13] was Active. Also, the result in the experiment with CCRF-CEM [4], with K562 [5], in the experiment on K562 [14], in the experiment on K562 [15], with K562 [16] and in the experiment with K562 [17] was Active. Further, the outcome in the experiment on K562 [18], with K562 [6] and in the experiment with K562 [19] was Active. In addition, the Activity result in the experiment on K562 [9] was “tde”. Further, the IC50 in the experiment on K562 [1] was 3 µM; in the experiment on CCRF-CEM [2] it was 4 µM.
Turning to `COC(=O)c1ccc2c(c1)nc(-c1ccccc1F)n2CCc1ccc(OC)cc1`, the outcome in the experiment on CCRF-CEM [3], in the experiment with CCRF-CEM [4], in the experiment with K562 [5], in the experiment on K562 [7] and in the experiment on K562 [6] was Active. Further, the results for the IC50 in the experiment on K562 [1] and in the experiment on CCRF-CEM [2] were 56 µM and 55 µM, respectively.
`COC(=O)c1ccc2c(c1)nc(-c1ccc(F)c(N)c1)n2CCc1ccc(OC)cc1`: the values for the IC50 in the experiment on K562 [1] and with CCRF-CEM [2] were 78 µM and 75 µM, respectively.
